Experimental findings from ChEMBL document CHEMBL1177835, “A note to the biological activity of benzoxazine derivatives containing the thioxo group” (Eur J Med Chem, 2010) are described below.

Data set [1] concerns Mycobacterium tuberculosis. The data set is described as follows: Antimycobacterial activity against Mycobacterium tuberculosis CNCTC My 331/88 after 14 days by microdilution method. Format: functional. To be noted: CNCTC My 331/88, 336 h. In a few lines:
(§1)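 MIC determined by a dilution micromethod. Strains came from the Czech National Collection of Type Cultures, Prague. Compounds were added to the medium as DMSO solutions. Each inoculum was also plated in parallel on Löwenstein–Jensen medium to check its sterility and growth. The M. avium strain is identical with ATCC 25291 and resistant to INH.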
In general terms: Dilution methods test growth across graded concentrations, often in twofold steps.

The next data set concerns HeLa. Put plainly: Cytotoxicity against human HeLa cells after 72 hrs by using methylene blue staining. In kind it is functional, cell-based. The method, boiled down: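 HeLa cells in RPMI 1640 with supplements, preincubated 48 h without compound. Compound dilutions were then applied to subconfluent monolayers for 72 h at 37 °C, 5% CO2. Cells were glutaraldehyde-fixed, stained with 0.05% methylene blue, eluted with 0.33 N HCl and read at OD 660 nm. CC50 taken at 50% intersection versus negative control.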

Data set [2] has as its system Mycobacterium tuberculosis. Put plainly: Antimycobacterial activity against Mycobacterium tuberculosis CNCTC My 331/88 after 21 days by microdilution method. In kind it is functional. To be noted: CNCTC My 331/88, 504 h. In a few lines:
as §1

For data set [3], the system named is Mycobacterium kansasii. Put plainly: Antimycobacterial activity against Mycobacterium kansasii CNCTC My 235/80 after 14 days by microdilution method. Format: functional. To be noted: CNCTC My 235/80, 336 h. In a few lines:
(§2)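 Dilution micromethod for MIC; compounds added to medium as DMSO solutions. Each strain also inoculated onto Löwenstein–Jensen medium to control inoculum sterility and growth. Strain 6509/96 is a clinical isolate; CNCTC strains from the Czech national type culture collection.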

In data set [4] the test system is Mycobacterium avium. Put plainly: Antimycobacterial activity against Mycobacterium avium CNCTC My 330/88 after 14 days by microdilution method. Format: functional. Particulars: CNCTC My 330/88, 336 h. In a few lines: as §1
For data set [5], the system named is Mycobacterium avium. The data set is described as follows: Antimycobacterial activity against Mycobacterium avium CNCTC My 330/88 after 21 days by microdilution method. Particulars: CNCTC My 330/88, 504 h. In kind it is functional. The method, boiled down: as §1
For data set [6], the system named is Mycobacterium kansasii. Put plainly: Antimycobacterial activity against Mycobacterium kansasii 6509/96 after 21 days by microdilution method. In kind it is functional. To be noted: 6509/96, 504 h. The method, boiled down: as §2
The next data set deals with HUVEC. The data set is described as follows: Antiproliferative activity against HUVEC after 72 hrs by using methylene blue staining. In kind it is cell-based. Particulars: human. In a few lines: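 HUVEC in culture medium with ultraglutamine, gentamicin, 10% heat-inactivated FBS, 37 °C. Harvested in log phase by trypsinization; about 10,000 cells/well. Compounds in DMSO, diluted in DMEM, incubated 72 h at 37 °C, 5% CO2. Cells then glutaraldehyde-fixed, stained with 0.05% methylene blue for 15 min, eluted with 0.33 N HCl, OD 660 nm. GI50 taken at 50% intersection versus untreated control.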

Data set [7] deals with Mycobacterium kansasii. The data set is described as follows: Antimycobacterial activity against Mycobacterium kansasii CNCTC My 235/80 after 21 days by microdilution method. Format: functional. To be noted: CNCTC My 235/80, 504 h. The method, boiled down:
as §2

In the next data set the test system is K562. The data set is described as follows: Antiproliferative activity against human K562 cells after 72 hrs by celltiter-blue assay. In kind it is functional, cell-based. In a few lines:
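K-562 grown in RPMI 1640 with ultraglutamine, gentamicin, 10% heat-inactivated FBS at 37 °C; about 10,000 cells/well. Compounds dissolved in DMSO and diluted in DMEM, incubated 72 h at 37 °C, 5% CO2. Viability read by CellTiter-Blue resazurin reduction. GI50 taken where the dose-response curve crosses 50% of untreated control.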
A general note: The colour change of resazurin is a common sign of viable cells or microbes.

Data set [8] concerns Mycobacterium kansasii. The data set is described as follows: Antimycobacterial activity against Mycobacterium kansasii 6509/96 after 14 days by microdilution method. Particulars: for MIC: 6509/96, 336 h. Format: functional. In a few lines:
as §2

In general, MIC refers to the least concentration at which growth counts as inhibited. High values mean a less susceptible organism, low ones a more susceptible organism.

In brackets after ≈: the same amount, converted by molar mass.

Consider `O=c1oc2ccc(Br)cc2c(=O)n1Cc1ccc(Cl)c(Cl)c1`, for which the MIC in data set [1] is 32 µM (≈ 12.8 µg/mL); in [2], 32 µM (≈ 12.8 µg/mL); in the data set on Mycobacterium kansasii [3] it was 62.5 µM (≈ 25.1 µg/mL); with Mycobacterium avium [4] it was 32 µM (≈ 12.8 µg/mL); against Mycobacterium avium [5], 32 µM (≈ 12.8 µg/mL); in the data set on Mycobacterium kansasii [6] it was 62.5 µM (≈ 25.1 µg/mL). The MIC against Mycobacterium kansasii [7] and in the data set with Mycobacterium kansasii [8] was 62.5 µM (≈ 25.1 µg/mL) in each case. Also, the Activity entry in the data set with HeLa, with HUVEC and in the data set with K562 was “Toxic” each time.

In the case of `O=c1oc2ccccc2c(=S)n1Cc1ccccc1`, the MIC in data set [1] is 1 µM (≈ 0.269 µg/mL); in [2], 2 µM (≈ 0.539 µg/mL); against Mycobacterium kansasii [3] it was 4 µM (≈ 1.08 µg/mL); in the data set with Mycobacterium avium [4], 8 µM (≈ 2.15 µg/mL); in the data set on Mycobacterium avium [5] it was 8 µM (≈ 2.15 µg/mL); with Mycobacterium kansasii [6], 8 µM (≈ 2.15 µg/mL). The minimum inhibitory concentration (MIC) in the data set with Mycobacterium kansasii [7] came to 8 µM (≈ 2.15 µg/mL); against Mycobacterium kansasii [8], 4 µM (≈ 1.08 µg/mL). The Activity result with HeLa, with HUVEC and with K562 was “Toxic” in each case.

Turning to `O=c1oc2ccc(Cl)cc2c(=O)n1Cc1ccc(F)cc1`, the MIC in [1] turned out to be 32 µM (≈ 9.78 µg/mL); in data set [2] it was 32 µM (≈ 9.78 µg/mL); against Mycobacterium kansasii [3] it was 62.5 µM (≈ 19.1 µg/mL); in the data set with Mycobacterium avium [4] it was 32 µM (≈ 9.78 µg/mL); against Mycobacterium avium [5], 32 µM (≈ 9.78 µg/mL); in the data set on Mycobacterium kansasii [6] it was 125 µM (≈ 38.2 µg/mL). Further, the MIC in the data set on Mycobacterium kansasii [7] was 62.5 µM (≈ 19.1 µg/mL). The Activity entry in the data set on HeLa, with HUVEC, in the data set with K562 and in the data set on Mycobacterium kansasii [8] was “Toxic” in each case.

`S=c1oc2ccc(Br)cc2c(=S)n1Cc1ccccc1`: the MIC in data set [1] was found to be 1 µM (≈ 0.364 µg/mL); in data set [2] it was 2 µM (≈ 0.729 µg/mL); in the data set on Mycobacterium kansasii [3] it was 8 µM (≈ 2.91 µg/mL); with Mycobacterium avium [4], 8 µM (≈ 2.91 µg/mL); against Mycobacterium avium [5] it was 8 µM (≈ 2.91 µg/mL); against Mycobacterium kansasii [6], 8 µM (≈ 2.91 µg/mL). Moreover, the MIC against Mycobacterium kansasii [7] came out at 8 µM (≈ 2.91 µg/mL); against Mycobacterium kansasii [8], 4 µM (≈ 1.46 µg/mL).

Take `Fc1ccc(Cn2c(=S)oc3ccc(Cl)cc3c2=S)cc1`: the MIC in data set [1] was found to be 1 µM (≈ 0.338 µg/mL); in [2] it was 2 µM (≈ 0.676 µg/mL); against Mycobacterium kansasii [3] it was 8 µM (≈ 2.7 µg/mL); in the data set on Mycobacterium avium [4], 8 µM (≈ 2.7 µg/mL); with Mycobacterium avium [5] it was 16 µM (≈ 5.41 µg/mL); in the data set with Mycobacterium kansasii [6], 16 µM (≈ 5.41 µg/mL). Moreover, the MIC in the data set with Mycobacterium kansasii [7] is 16 µM (≈ 5.41 µg/mL); in the data set with Mycobacterium kansasii [8] it was 8 µM (≈ 2.7 µg/mL).

In the case of `O=c1oc2c(Cl)cc(Cl)cc2c(=O)n1Cc1ccc(Cl)c(Cl)c1`, the MIC was found to be 62.5 µM (≈ 24.4 µg/mL) in data set [1]; 125 µM (≈ 48.9 µg/mL) in data set [2]; 125 µM (≈ 48.9 µg/mL) against Mycobacterium kansasii [3]; 125 µM (≈ 48.9 µg/mL) with Mycobacterium avium [4]; 125 µM (≈ 48.9 µg/mL) against Mycobacterium avium [5]; 125 µM (≈ 48.9 µg/mL) in the data set with Mycobacterium kansasii [6]. For the same molecule, the MIC with Mycobacterium kansasii [7] and against Mycobacterium kansasii [8] was 125 µM (≈ 48.9 µg/mL) each time. The Activity result in the data set on HeLa, in the data set on HUVEC and in the data set on K562 was “Toxic” in each case.

Consider `S=c1oc2ccc(Cl)cc2c(=S)n1Cc1ccc(Cl)c(Cl)c1`, for which the MIC in [1] came out at 4 µM (≈ 1.55 µg/mL); in data set [2] it was 8 µM (≈ 3.11 µg/mL); with Mycobacterium kansasii [3], 32 µM (≈ 12.4 µg/mL); against Mycobacterium avium [4], 16 µM (≈ 6.22 µg/mL); with Mycobacterium avium [5], 32 µM (≈ 12.4 µg/mL); against Mycobacterium kansasii [6], 32 µM (≈ 12.4 µg/mL). The MIC in the data set on Mycobacterium kansasii [7] and against Mycobacterium kansasii [8] was 32 µM (≈ 12.4 µg/mL) throughout.

As to `S=c1oc2ccc(Br)cc2c(=S)n1Cc1ccc(Cl)c(Cl)c1`, the MIC in [1] was found to be 4 µM (≈ 1.73 µg/mL); in data set [2], 8 µM (≈ 3.47 µg/mL); against Mycobacterium kansasii [3] it was 16 µM (≈ 6.93 µg/mL); with Mycobacterium avium [4], 16 µM (≈ 6.93 µg/mL); in the data set on Mycobacterium avium [5] it was 16 µM (≈ 6.93 µg/mL); in the data set on Mycobacterium kansasii [6], 32 µM (≈ 13.9 µg/mL). Moreover, the MIC in the data set with Mycobacterium kansasii [7] stood at 32 µM (≈ 13.9 µg/mL); against Mycobacterium kansasii [8], 16 µM (≈ 6.93 µg/mL).

Turning to `S=c1oc2c(Cl)cc(Cl)cc2c(=S)n1Cc1ccc(Cl)c(Cl)c1`, the minimum inhibitory concentration (MIC) in [1] was 32 µM (≈ 13.5 µg/mL); in [2], 32 µM (≈ 13.5 µg/mL); against Mycobacterium kansasii [3], 62.5 µM (≈ 26.4 µg/mL); against Mycobacterium avium [4], 62.5 µM (≈ 26.4 µg/mL); in the data set with Mycobacterium avium [5], 62.5 µM (≈ 26.4 µg/mL); against Mycobacterium kansasii [6], 62.5 µM (≈ 26.4 µg/mL). Moreover, the MIC in the data set on Mycobacterium kansasii [7] and in the data set on Mycobacterium kansasii [8] was 62.5 µM (≈ 26.4 µg/mL) in each case.

For the molecule `S=c1oc2ccccc2c(=S)n1Cc1ccccc1`, the MIC in data set [1] turned out to be 1 µM (≈ 0.285 µg/mL); in [2] it was 1 µM (≈ 0.285 µg/mL); against Mycobacterium kansasii [3] it was 2 µM (≈ 0.571 µg/mL); in the data set on Mycobacterium avium [4] it was 1 µM (≈ 0.285 µg/mL); against Mycobacterium avium [5], 1 µM (≈ 0.285 µg/mL); against Mycobacterium kansasii [6] it was 2 µM (≈ 0.571 µg/mL). Moreover, the MIC against Mycobacterium kansasii [7] worked out at 2 µM (≈ 0.571 µg/mL); in the data set with Mycobacterium kansasii [8], 1 µM (≈ 0.285 µg/mL).
